These results are taken from ChEMBL document CHEMBL3244302, “Potential long-acting anticonvulsants. 1; Synthesis and activity of succinimides containing an alkylating group at the 2 position” (J Med Chem, 1977).

Molecules are shown by their SMILES. The source made the active and inactive calls.

In the first data set the test system is Mus musculus. As to the kind of experiment: Anticonvulsant activity in mouse assessed as protection against metrazole-induced seizures at 300 mg/kg, ip after 30 mins by subcutaneous pentylenetetrazole seizure threshold test. Set-up: dose 300 mg/kg. It counts as functional, organism-based.
Conditions: not given
A digest of the protocol:
(§1)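 Screen in mice given 30, 100 or 300 mg/kg ip in 0.9% NaCl or 30% PEG 400 (0.01 ml/g), four animals per dose. Subcutaneous metrazole challenge was given to one mouse per dose at 30 min and to another at 4 h. Activity was scored as the lowest active dose.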
In the case of `CN1C(=O)CC(CCCNC(=O)/C=C\C(=O)O)(c2ccccc2)C1=O` (configuration not stated), the outcome was inactive.

With `CN1C(=O)CC(CCNC(=O)/C=C\C(=O)O)(c2ccccc2)C1=O` (configuration not stated), the result was inactive.

As for `CN1C(=O)CC(C(=O)c2ccc(N3C(=O)C=CC3=O)cc2)(c2ccccc2)C1=O` (configuration not stated), the result was inactive.

In the case of `CN1C(=O)CC(c2ccc(NC(=O)/C=C\C(=O)O)cc2)C1=O` (configuration not stated), the result was inactive.

Take `CN1C(=O)CC(CCCNC(=O)CCl)(c2ccccc2)C1=O` (configuration not stated): the outcome was inactive.

As for `CN1C(=O)CC(C(=O)c2ccc(NC(=O)/C=C\C(=O)O)cc2)(c2ccccc2)C1=O` (configuration not stated), the outcome was inactive.

As to `CN1C(=O)CC(C(=O)c2ccc(NC(=O)CBr)cc2)(c2ccccc2)C1=O` (configuration not stated), the outcome was inactive.

For the compound `CN1C(=O)CC(CCNC(=O)CCl)(c2ccccc2)C1=O` (configuration not stated), the outcome was inactive.

Turning to `CN1C(=O)CC(CCCN2C(=O)C=CC2=O)(c2ccccc2)C1=O` (configuration not stated), the result was inactive.

The test system of a further data set is Mus musculus. Kind of data set: Anticonvulsant activity in mouse assessed as protection against maximal electroshock-induced hindlimb tonic extensor component of seizure at 300 mg/kg, ip after 30 mins by MES test. It counts as functional, organism-based. Set-up: dose 300 mg/kg.
Conditions: not given
A digest of the protocol:
(§2)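 Mice were dosed ip at 30, 100 or 300 mg/kg in 0.9% NaCl or 30% PEG 400 (0.01 ml/g), with four animals per dose. One mouse per dose got MES at 30 min and another at 4 h. Stimulus: 60-Hz AC, 50 mA, 0.2 s, corneal electrodes. Protection was abolition of hindlimb tonic extension; the lowest active dose was scored.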
As to `CN1C(=O)CC(CCCNC(=O)/C=C\C(=O)O)(c2ccccc2)C1=O` (configuration not stated), the result was inactive.

As for `CN1C(=O)CC(CCNC(=O)/C=C\C(=O)O)(c2ccccc2)C1=O` (configuration not stated), the result was inactive.

Regarding `CN1C(=O)CC(C(=O)c2ccc(N3C(=O)C=CC3=O)cc2)(c2ccccc2)C1=O` (configuration not stated), the outcome was inactive.

`CN1C(=O)CC(c2ccc(NC(=O)/C=C\C(=O)O)cc2)C1=O` (configuration not stated): the outcome was inactive.

Take `CN1C(=O)CC(CCCNC(=O)CCl)(c2ccccc2)C1=O` (configuration not stated): the outcome was inactive.

Consider `CN1C(=O)CC(C(=O)c2ccc(NC(=O)/C=C\C(=O)O)cc2)(c2ccccc2)C1=O` (configuration not stated), for which the outcome was inactive.

Turning to `CN1C(=O)CC(C(=O)c2ccc(NC(=O)CBr)cc2)(c2ccccc2)C1=O` (configuration not stated), the result was inactive.

Take `CN1C(=O)CC(CCNC(=O)CCl)(c2ccccc2)C1=O` (configuration not stated): the result was inactive.

As for `CN1C(=O)CC(CCCN2C(=O)C=CC2=O)(c2ccccc2)C1=O` (configuration not stated), the outcome was inactive.

In the next data set the test system is Mus musculus. Kind of data set: Anticonvulsant activity in mouse assessed as protection against metrazole-induced seizures at 100 mg/kg, ip after 4 hrs by subcutaneous pentylenetetrazole seizure threshold test. It counts as functional, organism-based. Set-up: dose 100 mg/kg.
Conditions: not given
A digest of the protocol:
as §1
For `CN1C(=O)CC(CCCN2C(=O)C=CC2=O)(c2ccccc2)C1=O` (configuration not stated), the result was Active.

The next data set relates to Mus musculus. Kind of data set: Anticonvulsant activity in mouse assessed as protection against metrazole-induced seizures at 300 mg/kg, ip after 4 hrs by subcutaneous pentylenetetrazole seizure threshold test. It counts as functional, organism-based. Also on record: dose 300 mg/kg.
Conditions: not given
A digest of the protocol: as §1
Regarding `CN1C(=O)CC(CCCNC(=O)/C=C\C(=O)O)(c2ccccc2)C1=O` (configuration not stated), the outcome was inactive.

Turning to `CN1C(=O)CC(CCNC(=O)/C=C\C(=O)O)(c2ccccc2)C1=O` (configuration not stated), the result was inactive.

Take `CN1C(=O)CC(C(=O)c2ccc(N3C(=O)C=CC3=O)cc2)(c2ccccc2)C1=O` (configuration not stated): the outcome was inactive.

`CN1C(=O)CC(c2ccc(NC(=O)/C=C\C(=O)O)cc2)C1=O` (configuration not stated): the outcome was inactive.

Turning to `CN1C(=O)CC(CCCNC(=O)CCl)(c2ccccc2)C1=O` (configuration not stated), the result was inactive.

As for `CN1C(=O)CC(C(=O)c2ccc(NC(=O)/C=C\C(=O)O)cc2)(c2ccccc2)C1=O` (configuration not stated), the result was inactive.

As for `CN1C(=O)CC(C(=O)c2ccc(NC(=O)CBr)cc2)(c2ccccc2)C1=O` (configuration not stated), the outcome was inactive.

For `CN1C(=O)CC(CCNC(=O)CCl)(c2ccccc2)C1=O` (configuration not stated), the result was inactive.

A further data set concerns Mus musculus. As to the kind of experiment: Neurotoxicity in ip dosed mouse assessed as CNS depression. It counts as toxicity, organism-based, Central nervous system. Particulars: in vivo.
On to `CN1C(=O)CC(CCCN2C(=O)C=CC2=O)(c2ccccc2)C1=O` (configuration not stated), for which the Activity entry is “Toxic”.

The next data set has as its system Mus musculus. Kind of data set: Anticonvulsant activity in mouse assessed as protection against maximal electroshock-induced hindlimb tonic extensor component of seizure at 300 mg/kg, ip after 4 hrs by MES test. It counts as functional, organism-based. Set-up: dose 300 mg/kg.
Conditions: not given
A digest of the protocol:
as §2
As to `CN1C(=O)CC(CCCNC(=O)/C=C\C(=O)O)(c2ccccc2)C1=O` (configuration not stated), the outcome was inactive.

As to `CN1C(=O)CC(CCNC(=O)/C=C\C(=O)O)(c2ccccc2)C1=O` (configuration not stated), the outcome was inactive.

Regarding `CN1C(=O)CC(C(=O)c2ccc(N3C(=O)C=CC3=O)cc2)(c2ccccc2)C1=O` (configuration not stated), the result was inactive.

With `CN1C(=O)CC(c2ccc(NC(=O)/C=C\C(=O)O)cc2)C1=O` (configuration not stated), the outcome was inactive.

For `CN1C(=O)CC(CCCNC(=O)CCl)(c2ccccc2)C1=O` (configuration not stated), the outcome was inactive.

With `CN1C(=O)CC(C(=O)c2ccc(NC(=O)/C=C\C(=O)O)cc2)(c2ccccc2)C1=O` (configuration not stated), the result was inactive.

For the compound `CN1C(=O)CC(C(=O)c2ccc(NC(=O)CBr)cc2)(c2ccccc2)C1=O` (configuration not stated), the outcome was inactive.

As for `CN1C(=O)CC(CCNC(=O)CCl)(c2ccccc2)C1=O` (configuration not stated), the result was inactive.

Regarding `CN1C(=O)CC(CCCN2C(=O)C=CC2=O)(c2ccccc2)C1=O` (configuration not stated), the result was inactive.
